Test results from ChEMBL document CHEMBL1154198, “Chemical genetics of Plasmodium falciparum” (Nature, 2010).

What was measured:
Trypanosoma brucei = assay: ST_JUDE: Cytotoxicity using luciferase to measure ATP as an indicator of the viability of Trypanosoma brucei; format: functional, organism-based
Plasmodium falciparum [1] = assay: ST_JUDE: Plasmodium falciparum 3D7 EC50 (uM) as measured by SYBR green dye; format: functional, organism-based
[2] = ST_JUDE: Cytotoxicity using luciferase to measure ATP as an indicator of the viability of human Burkitt''s lymphoma lymphoblast cells (Raji); format: toxicity, cell-based
Plasmodium falciparum [3] = assay: ST_JUDE: Cytotoxicity against Plasmodium falciparum W2; format: functional, organism-based
Plasmodium falciparum [4] = assay: ST_JUDE: Cytotoxicity against Plasmodium falciparum K1; format: functional, organism-based
How it was run: (§1)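 Asexual P. falciparum grown in human erythrocytes, exposed to compounds for 72 h, and growth read as the DNA quantity in treated versus control cultures. Dose-response run at 12 concentrations from 10 μM to 5 nM.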

Leishmania major = assay: ST_JUDE: Cytotoxicity using Alamar Blue to measure viability of Leishmania major; format: functional, organism-based
How it was run: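 L. major promastigotes; drug susceptibility read with Alamar Blue.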

[5] = ST_JUDE: Cytotoxicity using luciferase to measure ATP as an indicator of the viability of human foreskin fibroblast cells (BJ); format: toxicity, cell-based
[6] = ST_JUDE: Cytotoxicity using luciferase to measure ATP as an indicator of the viability of human epithelial embryonic kidney cells (HEK293); format: toxicity, cell-based
Toxoplasma gondii = assay: ST_JUDE: Growth inhibition of to Toxoplasma gondii, in human U-2OS cells, as measured by luciferase.; format: functional, organism-based; details: RH, U2OS
How it was run: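 T. gondii parasites engineered to express luciferase; drug sensitivity read by luminescence.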

[7] = ST_JUDE: Cytotoxicity using luciferase to measure ATP as an indicator of the viability of human epithelial hepatocellular carcinoma cells (HepG2); format: toxicity, cell-based
Plasmodium falciparum [8] = assay: ST_JUDE: Cytotoxicity against Plasmodium falciparum Dd2; format: functional, organism-based
Plasmodium falciparum [9] = assay: ST_JUDE: Cytotoxicity against Plasmodium falciparum 3D7; format: functional, organism-based; how it was run: as §1
Plasmodium falciparum [10] = assay: ST_JUDE: Cytotoxicity against Plasmodium falciparum D10 transfected with yeast DHOD; format: functional, organism-based
Plasmodium falciparum [11] = assay: ST_JUDE: Cytotoxicity against Plasmodium falciparum SB-A6; format: functional, organism-based
Plasmodium falciparum [12] = assay: ST_JUDE: Cytotoxicity against Plasmodium falciparum V1/S; format: functional, organism-based
Plasmodium falciparum [13] = assay: ST_JUDE: Plasmodium falciparum K1 EC50 (uM) as measured by SYBR green dye; format: functional, organism-based

| SMILES | EC50 (Trypanosoma brucei) [nM] | EC50 (Plasmodium falciparum [1]) [nM] | EC50 [2] [nM] | EC50 (Plasmodium falciparum [3]) [nM] | EC50 (Plasmodium falciparum [4]) [nM] | EC50 (Leishmania major) [nM] | EC50 [5] [nM] | EC50 [6] [nM] | EC50 (Toxoplasma gondii) [nM] | EC50 [7] [nM] | EC50 (Plasmodium falciparum [8]) [nM] | EC50 (Plasmodium falciparum [9]) [nM] | EC50 (Plasmodium falciparum [10]) [nM] | EC50 (Plasmodium falciparum [11]) [nM] | EC50 (Plasmodium falciparum [12]) [nM] | EC50 (Plasmodium falciparum [13]) [nM] |
| --- | --- | --- | --- | --- | --- | --- | --- | --- | --- | --- | --- | --- | --- | --- | --- | --- |
| C[n+]1ccccc1/C=C/c1ccc([N+](=O)[O-])cc1 | > 32400 | 1410 | > 33800 | 4230 | 745 | > 14500 | > 33800 | > 33800 | > 18500 | > 33800 | 1040 | 804 | 899 | 1080 | 858 | 1420 |
| CC(C)(C)c1ccc(S(=O)(=O)NC2=C/C(=N\c3ccc(O)cc3)C(=O)c3ccccc32)cc1 | 669 | 1080 | 4070 | 385 | 326 | > 14000 | 4620 | 7990 | > 18000 | 2180 | 1030 | 600 | 244 | 304 | 687 | 579 |
| COc1ccccc1C1CC2=NC(C)=C(C(=O)OC(C)C)C(c3ccc(Cl)cc3)C2=C(O)C1 (stereo not given) | 680 | 1280 | > 29900 | > 7680 | 641 | > 12800 | > 29900 | > 29900 | > 16400 | > 29900 | 1100 | 1010 | 780 | 753 | 846 | 688 |
| Cc1ccc(C)c(N2CCN(Cc3cc(Br)ccc3O)CC2)c1 | 28300 | 395 | > 35600 | 571 | 206 | > 15300 | > 35600 | > 35600 | > 19500 | > 35600 | 427 | 532 | 579 | 716 | 297 | 178 |
| CCCCOc1ccc(N(C(C)=O)C2=C(N3CCOCC3)C(=O)c3ccccc3C2=O)cc1 | 4010 | 98.9 | 3820 | 930 | 66 | > 13400 | > 31200 | 10900 | > 17100 | 3890 | 488 | 70.8 | 21.2 | 28.9 | 36.4 | 95.6 |
| CCN(C(C)=O)C1=C(N2CCOCC2)C(=O)c2ccccc2C1=O | 5670 | 348 | 2730 | > 8340 | 439 | > 13900 | 8990 | > 32500 | 3210 | 3200 | 380 | 431 | 467 | 611 | 514 | 692 |
| CN1/C(=C/c2cccc[n+]2C)Sc2ccccc21 | 3950 | 540 | 4050 | 495 | 605 | 108 | > 28300 | > 28300 | > 15500 | > 28300 | 771 | 567 | 879 | 681 | 503 | 389 |
| CCOc1cc(C2CC(=O)NC3=C2C(=O)CC(c2ccc(OC)cc2)C3)cc(Cl)c1O (stereo not given) | > 42600 | 525 | > 44400 | 637 | 1040 | > 19000 | > 44400 | > 44400 | > 24300 | > 44400 | 1310 | 976 | 1160 | 1230 | 1180 | 840 |
| CCN(CC)c1ccc(/C=C/c2ccc3ccc(OC)cc3[n+]2CC)cc1 | 441 | 1130 | 484 | 304 | 419 | 2.4 | > 16800 | > 16800 | 4170 | 1920 | 229 | 422 | 308 | 449 | 413 | 803 |
| COc1ccc(NC(=O)C2c3ccccc3C(=O)N(CC(C)C)C2c2cccs2)cc1 (stereo not given) | 7550 | 102 | > 47700 | > 12300 | 196 | > 20400 | > 47700 | > 47700 | > 26100 | > 47700 | 255 | 217 | 329 | 370 | 416 | 120 |
